Values after ≈ are worked out from the molar mass of the structure shown.
Experiments:
Format in all cases: functional
[1] = Antifungal activity against Cryptococcus neoformans NCIM 576 by standard agar method
Outline: (§1)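 MICs determined by standard agar method; DMSO as solvent control.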

[2] = test system: Mycobacterium tuberculosis; assay: Growth inhibition of Mycobacterium bovis BCG ATCC 35743 at dormant stage at 30 ug/ml measured after 12 days by nitrate reductase dye based two fold dilution method relative to control; settings: BCG str. ATCC 35743, 288 h, read-out: GI
Outline: (§2)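 M. bovis BCG was grown in Dubos medium and assayed in Mycobacterium pheli minimal medium (pH 6.6), with compounds from DMSO stocks. Incubation lasted 8 days for active and 12 days for dormant cultures. Viability was read by nitrate reductase at 540 nm against cell-free blanks, with vehicle set as 100% growth. Primary screen was at 30, 10 and 3 µg/ml, in triplicate, mean ± SD. MIC was taken from dose-response curves.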

Bacillus subtilis [3] = assay: Growth inhibition of Bacillus subtilis NCIM 2079 at 30 ug/ml measured after 12 hrs relative to control; settings: NCIM 2079, 12 h, read-out: GI
Outline: (§3)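 Bacteria grown in LB at 37 °C and 180 rpm to OD 1. Compounds added to wells, then 0.1% inoculum of 1 OD culture (620 nm). Growth read as OD at 620 nm after 8 h for gram-negative and after 12 h for gram-positive strains.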

Candida albicans = assay: Antifungal activity against Candida albicans NCIM 3471 by standard agar method; outline: as §1
Pseudomonas fluorescens [4] = assay: Antibacterial activity against Pseudomonas fluorescens NCIM 2036 measured after 8 hrs; settings: NCIM 2036, 8 h; outline: as §3
Escherichia coli [5] = assay: Growth inhibition of Escherichia coli NCIM 2688 at 3 ug/ml measured after 8 hrs relative to control; settings: NCIM 2688, 8 h, read-out: GI; outline: as §3
Aspergillus flavus = assay: Antifungal activity against Aspergillus flavus NCIM 539 by standard agar method; outline: as §1
[6] = test system: Mycobacterium tuberculosis; assay: Growth inhibition of Mycobacterium tuberculosis H37Ra ATCC 25177 at dormant stage measured after 12 days by XTT dye based two fold dilution method; settings: H37Ra ATCC 25177, 288 h
Outline: (§4)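 MTB H37Ra was grown in Dubos medium, then exposed in Mycobacterium pheli minimal medium (pH 6.6) to compounds dissolved in DMSO. The assay ended on day 8 (active) or day 12 (dormant). Viable cells were measured by XTT reduction menadione assay at 470 nm, blank-corrected, relative to vehicle control. Triplicates were expressed as mean ± SD. MIC came from dose-response curves.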

Staphylococcus aureus [7] = assay: Growth inhibition of Staphylococcus aureus NCIM 2010 at 3 ug/ml measured after 12 hrs relative to control; settings: NCIM 2010, 12 h, read-out: GI; outline: as §3
Pseudomonas fluorescens [8] = assay: Growth inhibition of Pseudomonas fluorescens NCIM 2036 at 10 ug/ml measured after 8 hrs relative to control; settings: NCIM 2036, 8 h, read-out: GI; outline: as §3
Pseudomonas fluorescens [9] = assay: Growth inhibition of Pseudomonas fluorescens NCIM 2036 at 30 ug/ml measured after 8 hrs relative to control; settings: NCIM 2036, 8 h, read-out: GI; outline: as §3
[10] = test system: Mycobacterium tuberculosis; assay: Growth inhibition of Mycobacterium bovis BCG ATCC 35743 at active stage measured after 8 days by nitrate reductase dye based two fold dilution method; settings: BCG str. ATCC 35743, 192 h; outline: as §2
Bacillus subtilis [11] = assay: Growth inhibition of Bacillus subtilis NCIM 2079 at 10 ug/ml measured after 12 hrs relative to control; settings: NCIM 2079, 12 h, read-out: GI; outline: as §3
[12] = Antifungal activity against Fusarium oxysporum NCIM 1332 by standard agar method; outline: as §1
Staphylococcus aureus [13] = assay: Antibacterial activity against of Staphylococcus aureus NCIM 2010 measured after 12 hrs; settings: NCIM 2010, 12 h; outline: as §3
[14] = test system: Mycobacterium tuberculosis; assay: Growth inhibition of Mycobacterium bovis BCG ATCC 35743 at dormant stage at 10 ug/ml measured after 12 days by nitrate reductase dye based two fold dilution method relative to control; settings: BCG str. ATCC 35743, 288 h, read-out: GI; outline: as §2
[15] = test system: Mycobacterium tuberculosis; assay: Growth inhibition of Mycobacterium tuberculosis H37Ra ATCC 25177 at active stage measured after 8 days by XTT dye based two fold dilution method; settings: H37Ra ATCC 25177, 192 h; outline: as §4
Escherichia coli [16] = assay: Growth inhibition of Escherichia coli NCIM 2688 at 30 ug/ml measured after 8 hrs relative to control; settings: NCIM 2688, 8 h, read-out: GI; outline: as §3
Escherichia coli [17] = assay: Antibacterial activity against Escherichia coli NCIM 2688 measured after 8 hrs; settings: NCIM 2688, 8 h; outline: as §3
Staphylococcus aureus [18] = assay: Growth inhibition of Staphylococcus aureus NCIM 2010 at 30 ug/ml measured after 12 hrs relative to control; settings: NCIM 2010, 12 h, read-out: GI; outline: as §3
[19] = test system: Mycobacterium tuberculosis; assay: Growth inhibition of Mycobacterium bovis BCG ATCC 35743 at dormant stage at 3 ug/ml measured after 12 days by nitrate reductase dye based two fold dilution method relative to control; settings: BCG str. ATCC 35743, 288 h, read-out: GI; outline: as §2
[20] = test system: Mycobacterium tuberculosis; assay: Growth inhibition of Mycobacterium bovis BCG ATCC 35743 at dormant stage measured after 12 days by nitrate reductase dye based two fold dilution method; settings: BCG str. ATCC 35743, 288 h; outline: as §2
Bacillus subtilis [21] = assay: Growth inhibition of Bacillus subtilis NCIM 2079 at 3 ug/ml measured after 12 hrs relative to control; settings: NCIM 2079, 12 h, read-out: GI; outline: as §3
Staphylococcus aureus [22] = assay: Growth inhibition of Staphylococcus aureus NCIM 2010 at 10 ug/ml measured after 12 hrs relative to control; settings: NCIM 2010, 12 h, read-out: GI; outline: as §3
Pseudomonas fluorescens [23] = assay: Growth inhibition of Pseudomonas fluorescens NCIM 2036 at 3 ug/ml measured after 8 hrs relative to control; settings: NCIM 2036, 8 h, read-out: GI; outline: as §3
Aspergillus niger = assay: Antifungal activity against Aspergillus niger NCIM 1196 by standard agar method; outline: as §1
Escherichia coli [24] = assay: Growth inhibition of Escherichia coli NCIM 2688 at 10 ug/ml measured after 8 hrs relative to control; settings: NCIM 2688, 8 h, read-out: GI; outline: as §3
Bacillus subtilis [25] = assay: Antibacterial activity against Bacillus subtilis NCIM 2079 measured after 12 hrs; settings: NCIM 2079, 12 h; outline: as §3

Row | Compound | MIC [1] [µg/mL] | inhibition of growth at 30 µg/mL [2] [%] | inhibition of growth at 30 µg/mL (Bacillus subtilis [3]) [%] | MIC (Candida albicans) [µg/mL] | MIC (Pseudomonas fluorescens [4]) [µg/mL] | inhibition of growth at 3 µg/mL (Escherichia coli [5]) [%] | MIC (Aspergillus flavus) [µg/mL] | IC50 [6] [µg/mL] | IC90 [6] [µg/mL] | inhibition of growth at 3 µg/mL (Staphylococcus aureus [7]) [%] | inhibition of growth at 10 µg/mL (Pseudomonas fluorescens [8]) [%] | inhibition of growth at 30 µg/mL (Pseudomonas fluorescens [9]) [%] | IC50 [10] [µg/mL] | IC90 [10] [µg/mL] | inhibition of growth at 10 µg/mL (Bacillus subtilis [11]) [%] | MIC [12] [µg/mL] | MIC (Staphylococcus aureus [13]) [µg/mL] | inhibition of growth at 10 µg/mL [14] [%] | IC50 [15] [µg/mL] | IC90 [15] [µg/mL] | further results
1 | O=C(O)CCN1C(=O)/C(=C/c2cc3cc(F)ccc3nc2Cl)SC1=S | 25 (≈ 63 µM) | 59.8 | -9.07 | 50 (≈ 126 µM) | > 30 | 15.7 | 25 (≈ 63 µM) | > 30 | > 30 | 5.15 | -7.25 | 7.54 | > 30 | > 30 | -4.74 | 50 (≈ 126 µM) | > 30 | 23.5 | > 30 | > 30 | inhibition of growth at 30 µg/mL (Escherichia coli [16]): 22.4%; MIC (Escherichia coli [17]): > 30 µg/mL; inhibition of growth at 30 µg/mL (Staphylococcus aureus [18]): -23.8%; inhibition of growth at 3 µg/mL [19]: 18.2%; IC50 [20]: > 30 µg/mL; IC90 [20]: > 30 µg/mL; inhibition of growth at 3 µg/mL (Bacillus subtilis [21]): -5.16%; inhibition of growth at 10 µg/mL (Staphylococcus aureus [22]): -12.1%; inhibition of growth at 3 µg/mL (Pseudomonas fluorescens [23]): 9.73%; MIC (Aspergillus niger): 25 µg/mL (≈ 63 µM); inhibition of growth at 10 µg/mL (Escherichia coli [24]): 21.4%; MIC (Bacillus subtilis [25]): > 30 µg/mL
2 | COc1ccc2nc(Cl)c(/C=C3\SC(=S)N(CCC(=O)O)C3=O)cc2c1 | 150 (≈ 367 µM) | 27.2 | -3.99 | 125 (≈ 306 µM) | > 30 | 20.7 | 100 (≈ 245 µM) | > 30 | > 30 | -2.06 | -17 | -27.3 | > 30 | > 30 | -1.08 | 175 (≈ 428 µM) | > 30 | 27.2 | > 30 | > 30 | inhibition of growth at 30 µg/mL (Escherichia coli [16]): 13.5%; MIC (Escherichia coli [17]): > 30 µg/mL; inhibition of growth at 30 µg/mL (Staphylococcus aureus [18]): -16.1%; inhibition of growth at 3 µg/mL [19]: 25.4%; IC50 [20]: > 30 µg/mL; IC90 [20]: > 30 µg/mL; inhibition of growth at 3 µg/mL (Bacillus subtilis [21]): -6.61%; inhibition of growth at 10 µg/mL (Staphylococcus aureus [22]): -21.7%; inhibition of growth at 3 µg/mL (Pseudomonas fluorescens [23]): -4.49%; MIC (Aspergillus niger): 175 µg/mL (≈ 428 µM); inhibition of growth at 10 µg/mL (Escherichia coli [24]): 14.4%; MIC (Bacillus subtilis [25]): > 30 µg/mL
3 | O=C(O)CN1C(=O)/C(=C/c2cc3cc(Cl)ccc3nc2Cl)SC1=S | 125 (≈ 313 µM) | 9.92 | 1.23 | 125 (≈ 313 µM) | > 30 | -12.7 | 150 (≈ 376 µM) | > 30 | > 30 | -1.15 | -1.23 | -2.12 | > 30 | > 30 | -12.6 | 150 (≈ 376 µM) | > 30 | 2.07 | > 30 | > 30 | inhibition of growth at 30 µg/mL (Escherichia coli [16]): -14%; MIC (Escherichia coli [17]): > 30 µg/mL; inhibition of growth at 30 µg/mL (Staphylococcus aureus [18]): -32.2%; inhibition of growth at 3 µg/mL [19]: -9.46%; IC50 [20]: > 30 µg/mL; IC90 [20]: > 30 µg/mL; inhibition of growth at 3 µg/mL (Bacillus subtilis [21]): -4.86%; inhibition of growth at 10 µg/mL (Staphylococcus aureus [22]): 3.88%; inhibition of growth at 3 µg/mL (Pseudomonas fluorescens [23]): -72.5%; MIC (Aspergillus niger): 100 µg/mL (≈ 250 µM); inhibition of growth at 10 µg/mL (Escherichia coli [24]): -12.4%; MIC (Bacillus subtilis [25]): > 30 µg/mL

Reference: ChEMBL document CHEMBL3877264, “Quinolidene-rhodanine conjugates: Facile synthesis and biological evaluation” (Eur J Med Chem, 2017)
